Experimental data collected from several papers.
Lines come from different studies, so protocols differ.
RET V804L: Proto-oncogene tyrosine-protein kinase receptor Ret (RET, Homo sapiens, UniProt P07949, V804L)
RET: Proto-oncogene tyrosine-protein kinase receptor Ret (RET, Homo sapiens, UniProt P07949)
RET V804M: Proto-oncogene tyrosine-protein kinase receptor Ret (RET, Homo sapiens, UniProt P07949, V804M)

For C[C@H](c1ccnc(Nc2nc3ccc(-c4cc(N(C)C)ncn4)cc3[nH]2)c1)N1CCN(C(=O)CC(F)(F)F)CC1, the remaining binding was 83% (RET V804L; cell-free assay, competition with immobilised ligand; 0.1 µM).
COc1cc(NC(=O)Nc2cc(C)c3nc(NC(=O)c4ccccc4)sc3c2)cc(OC)c1 gave a remaining activity of 123% (RET; enzyme activity, inhibitor, radiometric; 0.1 µM).
CNC(=O)Nc1ccc2c(c1)[C@@]1(CC2)OC(=O)N(CC(=O)N(Cc2ccc(F)cc2)[C@@H](C)C(F)(F)F)C1=O gave a remaining binding of 94% (RET V804L; cell-free assay, competition with immobilised ligand; 1 µM).
The remaining signal of Nc1ncnc2occ(-c3ccc(NC(=O)Nc4cc(C(F)(F)F)ccc4F)cc3)c12 is reported as 0% (RET; cell-free assay; 20 µM).
CCCOc1ccc(OC)c(F)c1C(=O)c1ccc(C(=O)N[C@@H]2CNC[C@H]2NC(=O)c2ccc3[nH]ncc3c2)cc1 has a remaining activity of 1% (RET; enzyme activity, inhibitor; 10 µM).
CC(C)(O)c1cncc(-c2nc3ccc(F)cc3n2C2CC2)c1 gave a remaining binding of 100% (RET V804M; cell-free assay, competition with immobilised ligand; 1 µM).
The remaining activity of COc1ccc(-c2cn3cc(C(=O)N4CC(O)C4)nc3c(=O)n2C)c(F)c1 is reported as 117% (RET; enzyme activity, inhibitor, radiometric; 0.1 µM).
CO[C@]1(C(=O)N[C@@H](C)c2ccc(-n3cc(F)cn3)nc2)CC[C@H](c2nc(C)cc(Nc3cc(C)[nH]n3)n2)CC1 has a ΔTm of 11.9 °C (Proto-oncogene tyrosine-protein kinase receptor Ret (RET, Homo sapiens, UniProt P07949, L760A); thermal stability, DSF; 10 µM).
With COc1cc(NC(=O)Nc2cc(OC)c3nc(NC(=O)c4ccccc4)sc3c2)cc(OC)c1 the remaining activity was 112% (RET; enzyme activity, inhibitor, radiometric; 0.1 µM).
COc1ccc(CN2C3CC2CN(c2ccc(-c4cc(OCC(C)(C)O)cn5ncc(C#N)c45)cn2)C3)cn1 gave a ΔTm of 6.4 °C (RET V804M; thermal stability, DSF; 10 µM).
